Active and inactive are the calls of the source. No cut-off for these calls is given here.
How the values were obtained:
Leishmania donovani [1] = assay: Growth inhibition of wild type Leishmania donovani AG83 promastigotes after 72 hrs by MTT method; conditions: AG83, 72 h
Leishmania donovani [2] = assay: Growth inhibition of wild type Leishmania donovani AG83 amastigotes in J774A.1 after 5 days by luciferase reporter assay; conditions: AG83, J774.A1, 120 h
J774.A1 = assay: Growth inhibition of J774A.1 macrophage cells after 24 hrs by MTT method; format: functional, cell-based; conditions: Mus musculus, J774.A1, 24 h
Outline: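 J774A.1 murine macrophages kept at 37°C in RPMI 1640 with 10% FBS. Viability was read 24 h after drug addition.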

[3] = target: T1, Ornithine decarboxylase (Leishmania donovani) (UniProt P27116); assay: Inhibition of ODC in Leishmania donovani promastigotes at 50 uM after 48 hrs
T1 sequence (whole entry): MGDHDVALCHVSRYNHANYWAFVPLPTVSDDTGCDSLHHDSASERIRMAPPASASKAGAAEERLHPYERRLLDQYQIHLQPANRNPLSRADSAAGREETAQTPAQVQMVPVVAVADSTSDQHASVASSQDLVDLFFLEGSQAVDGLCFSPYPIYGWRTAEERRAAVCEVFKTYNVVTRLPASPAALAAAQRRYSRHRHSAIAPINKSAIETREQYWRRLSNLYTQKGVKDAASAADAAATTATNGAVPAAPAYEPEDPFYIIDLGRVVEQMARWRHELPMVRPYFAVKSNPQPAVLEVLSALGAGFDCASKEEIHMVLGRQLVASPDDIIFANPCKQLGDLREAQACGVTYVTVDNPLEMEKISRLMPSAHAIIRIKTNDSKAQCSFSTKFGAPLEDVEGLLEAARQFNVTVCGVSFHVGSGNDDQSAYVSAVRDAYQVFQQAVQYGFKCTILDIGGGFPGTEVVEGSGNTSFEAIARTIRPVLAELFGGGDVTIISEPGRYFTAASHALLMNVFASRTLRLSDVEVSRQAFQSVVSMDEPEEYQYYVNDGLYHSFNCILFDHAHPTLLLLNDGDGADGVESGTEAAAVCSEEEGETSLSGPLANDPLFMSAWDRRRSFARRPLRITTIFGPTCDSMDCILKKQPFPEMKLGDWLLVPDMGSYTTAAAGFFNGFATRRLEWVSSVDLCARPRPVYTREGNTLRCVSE
Outline: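 Late-log promastigotes (1 x 10^7) were treated 48 h, then washed in PBS and freeze-thaw lysed in 50 mM Tris-HCl pH 7.5, 10 µM EDTA, 2.5 mM DTT. Released 14CO2 is expressed as nmol CO2/mg protein/h (Bradford). Mean ± SD, n = 3.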

Leishmania donovani [4] = assay: Reduction of putrescine level in Leishmania donovani promastigotes at 50 uM for after 48 hrs relative to control; format: functional; design: scale not given: the % may be the effect or the level left
Outline: (§1)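 Log-phase promastigotes (1 x 10^7) were exposed 48 h and pelleted at 2,000 x g, 4°C. Acid extracts were dansyl-chloride derivatized before column and analysed by C18 reversed-phase HPLC. Values are vs untreated controls, mean ± SD (n = 3), Student's t test, P < 0.05.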

Leishmania donovani [5] = assay: Reduction of spermidine level in Leishmania donovani promastigotes at 50 uM after 48 hrs relative to control; format: functional; design: scale not given: the % may be the effect or the level left
Outline: as §1

Leishmania donovani [6] = assay: Reduction of trypanothione level in Leishmania donovani promastigotes at 50 uM after 48 hrs relative to control; format: functional; design: scale not given: the % may be the effect or the level left
Outline: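 Log-phase promastigotes were treated 48 h before harvest, compared with untreated controls. Mean ± SD, n = 3, Student's t test.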

Leishmania donovani [7] = assay: Growth inhibition of Leishmania donovani AG83 promastigotes transfected with episomal ODC gene construct overproducing ODC; format: functional, organism-based
Outline: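 Late-log-phase promastigotes, cultured at 22°C in M-199 (Hanks' salts, 25 mM HEPES, 10% FBS, gentamicin), were exposed to drug for 72 h. MTT was then added for 4 h, the reaction was stopped with acidic isopropanol, and absorbance was read at 570 nm to give IC50. Two or more independent experiments were run in triplicate.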

Leishmania donovani [8] = assay: Growth inhibition of Leishmania donovani AG83 amastigotes transfected with episomal ODC gene construct overproducing ODC; format: functional, organism-based
Leishmania donovani [9] = assay: Growth inhibition of Leishmania donovani promastigotes S1 LV patient isolate in J774A.1 cells after 5 days; format: functional, organism-based
Leishmania donovani [10] = assay: Growth inhibition of Leishmania donovani amastigotes S1 LV patient isolate in J774A.1 cells after 5 days; format: functional, organism-based; conditions: J774.A1, 120 h
Outline: (§2)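 J774A.1 murine macrophages kept at 37°C in RPMI 1640 with 10% FBS. 1 x 10^5 cells per well were infected with 1 x 10^6 stationary-phase luciferase-expressing (pGL-NEO LUC) promastigotes in M-199 with 10% FBS. Free parasites were washed off after 3 h, then drug was added at a range of concentrations for 5 days. Luciferase was read from washed adherent macrophages, and IC50 was taken from a concentration vs RLU plot.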

Leishmania donovani [11] = assay: Growth inhibition of Leishmania donovani SAG-resistant R1 LV patient isolate promastigotes in J774A.1 cells after 5 days; format: functional, organism-based
Leishmania donovani [12] = assay: Growth inhibition of Leishmania donovani SAG-resistant R1 LV patient isolate amastigotes in J774A.1 cells after 5 days; format: functional, organism-based; conditions: J774.A1, 120 h
Outline: as §2

Leishmania donovani [13] = assay: Growth inhibition of Leishmania donovani SAG-resistant R2 LV patient isolate promastigotes in J774A.1 cells after 5 days; format: functional, organism-based
Leishmania donovani [14] = assay: Growth inhibition of Leishmania donovani SAG-resistant R2 LV patient isolate amastigotes in J774A.1 cells after 5 days; format: functional, organism-based; conditions: J774.A1, 120 h
Outline: as §2

Leishmania donovani [15] = assay: Growth inhibition of Leishmania donovani SAG-resistant GE1 LV patient isolate promastigotes in J774A.1 cells after 5 days; format: functional, organism-based
Leishmania donovani [16] = assay: Growth inhibition of Leishmania donovani SAG-resistant GE1 LV patient isolate amastigotes in J774A.1 cells after 5 days; format: functional, organism-based; conditions: J774.A1, 120 h
Outline: as §2

Leishmania donovani [17] = assay: Reversal of growth inhibition of Leishmania donovani promastigotes at 50uM after 24 hrs of 1 mM putrescine treatment; format: functional, organism-based
Outline: (§3)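 Promastigotes grown at 22°C in M-199 (Hanks' salts, 25 mM HEPES, 10% FBS, 100 µg/ml gentamicin) with 50 µM drug. 1 mM putrescine or spermidine was added after 24 h or 48 h of treatment. Growth was followed over 120 h by hemocytometer counts every 24 h. Mean ± SD of three determinations.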

Leishmania donovani [18] = assay: Reversal of growth inhibition of Leishmania donovani promastigotes at 50 uM after 48 hrs of 1 mM spermidine treatment; format: functional, organism-based
Outline: as §3

Leishmania donovani [19] = assay: Reversal of growth inhibition of Leishmania donovani promastigotes at 50uM after 48 hrs of 1 mM putrescine treatment; format: functional, organism-based
Outline: as §3

Leishmania donovani [20] = assay: Reversal of growth inhibition of Leishmania donovani promastigotes at 50 uM after 24 hrs of 1 mM spermidine treatment; format: functional, organism-based
Outline: as §3

Q: For `NCCCC(N)(C(=O)O)C(F)F` (stereo not drawn) [EFLORNITHINE], which IC50 (Leishmania donovani [1]) is on record?
A: The IC50 was greater than 10000 µM.

Q: What about the IC50 (Leishmania donovani [2]) of the same compound?
A: The IC50 was 50 µM.

Q: With `NCCCON` as the compound, how does the IC50 (J774.A1) read?
A: Its IC50 is greater than 200 µM.

Q: And the inhibition [3]?
A: Its inhibition is 76%.

Q: What about the Activity (Leishmania donovani [4]) of the same compound?
A: The Activity was 70%.

Q: What about the Activity (Leishmania donovani [5]) of the same compound?
A: The Activity was 44%.

Q: And the Activity (Leishmania donovani [6])?
A: The Activity was 79%.

Q: What about the IC50 (Leishmania donovani [7]) of the same compound?
A: Its IC50 is 155 µM.

Q: And the IC50 (Leishmania donovani [8])?
A: The IC50 was greater than 100 µM.

Q: What about the IC50 (Leishmania donovani [9]) of the same compound?
A: Its IC50 is 19 µM.

Q: What about the IC50 (Leishmania donovani [10]) of the same compound?
A: Its IC50 is 10 µM.

Q: What about the IC50 (Leishmania donovani [11]) of the same compound?
A: The IC50 was greater than 400 µM.

Q: What about the IC50 (Leishmania donovani [12]) of the same compound?
A: The IC50 was greater than 200 µM.

Q: What about the IC50 (Leishmania donovani [13]) of the same compound?
A: The IC50 was 46 µM.

Q: And the IC50 (Leishmania donovani [14])?
A: Its IC50 is greater than 200 µM.

Q: What about the IC50 (Leishmania donovani [15]) of the same compound?
A: Its IC50 is greater than 400 µM.

Q: And the IC50 (Leishmania donovani [16])?
A: The IC50 was greater than 200 µM.

Q: And the Activity (Leishmania donovani [17])?
A: The Activity was “Active”.

Q: What about the Activity (Leishmania donovani [18]) of the same compound?
A: Its Activity is “Active”.

Q: What about the Activity (Leishmania donovani [19]) of the same compound?
A: Its Activity is “Active”.

Q: What about the Activity (Leishmania donovani [20]) of the same compound?
A: The Activity was “Active”.

Q: What about the IC50 (Leishmania donovani [1]) of the same compound?
A: Its IC50 is 42 µM.

Q: And the IC50 (Leishmania donovani [2])?
A: Its IC50 is 5 µM.
